M5 antag: CHRM5 antagonism in calcium assay; P08912; inhibition, % at 3 µM; CHO-hM5 cells, Fluo-8 calcium fluorescence, ACh EC80; AID 624040; 360,000 tested, 0.59% active;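 active means inhibition above a per-plate cutoff, the mean of that plate's test compounds plus 3 SD, cut at about 27% in these data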
Target sequence (P08912 whole entry, looked up): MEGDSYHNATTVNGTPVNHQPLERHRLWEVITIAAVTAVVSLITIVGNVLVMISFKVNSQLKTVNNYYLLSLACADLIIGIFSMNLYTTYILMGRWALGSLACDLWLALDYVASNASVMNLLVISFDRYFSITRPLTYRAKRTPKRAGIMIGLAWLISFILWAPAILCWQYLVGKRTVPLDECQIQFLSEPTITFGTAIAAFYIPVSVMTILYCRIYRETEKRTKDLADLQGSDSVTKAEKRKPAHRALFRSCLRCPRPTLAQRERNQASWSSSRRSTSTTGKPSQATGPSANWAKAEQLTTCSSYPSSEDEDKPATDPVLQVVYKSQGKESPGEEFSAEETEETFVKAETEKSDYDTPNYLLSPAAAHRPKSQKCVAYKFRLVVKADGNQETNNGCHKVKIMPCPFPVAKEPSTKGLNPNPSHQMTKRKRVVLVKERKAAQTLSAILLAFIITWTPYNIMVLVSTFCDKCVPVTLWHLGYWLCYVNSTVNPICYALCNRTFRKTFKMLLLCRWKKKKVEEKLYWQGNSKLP
M4 ag: CHRM4 agonism in calcium assay | P08173 | CHO-K1 hM4/Gqi5, Fluo-8 calcium fluorescence; vehicle 0%, full acetylcholine response 100% | activation, % at 3 µM | 360,000 tested, 0.14% active | AID 624127;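 active means activation above the run mean over all test wells plus 3 SD, cut at about 32% in these data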;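 further: peak over basal fluorescence ratio per well then scaled between controls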
M5 PAM: CHRM5 positive allosteric modulation; P08912; CHO-K1 hM5, Fluo-8 calcium, ACh EC20 PAM; 0% = ACh EC20, 100% = ACh EC100; activation, % at 3 µM; 360,000 tested, 0.3% active;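 active means activation above the run cutoff, the mean activation of all test compounds plus 3 SD, cut at about 18% in these data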
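Assay system – human M5 receptor in CHO-K1 cells · Read-out – % activation, ACh-normalized · Technique – Fluo-8 calcium fluorescence · Dosing – single-point, 3 µM nominal · Incubation – Fluo-8 loading 80 min at 37 °C plus 30 min room temperature · Repeats – singlicate, one well per test compound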
CHRM4 PAM: CHRM4 positive allosteric modulation. P08173. CHO-K1 hM4/Gqi5, Fluo-8 calcium fluorescence, ACh EC20; 0% = ACh EC20, 100% = maximal ACh. activation, % at 3 µM. 360,000 tested, 0.4% active;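 active means activation above its plate's cutoff, the mean activation of sample wells plus 3 SD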
M5 ag: CHRM5 agonism in calcium assay; 360,000 tested, 0.19% active; CHO-K1 hM5 cells, Fluo-8 calcium fluorescence; 0% DMSO wells, 100% maximal acetylcholine response; activation, % at 3 µM;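 active means activation above the run's mean over test compounds plus 3 SD, cut at about 23% in these data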;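 further: signal is peak over basal fluorescence ratio across the kinetic read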
M4 antag: antagonists of human muscarinic M4 receptor (CHRM4); CHO-hM4 cells, ACh EC80, Fluo-8 calcium fluorescence; AID 624125; P08173; inhibition, % at 3 µM; 360,000 tested, 0.73% active;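 active means inhibition above its plate's cutoff, the mean inhibition of sample wells plus 3 SD, cut at about 27% in these data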
Each line names hits and unclear results; the compound was inactive in the other large screens. The list is not random: actives were taken first. Their share in the collection is about 1.8%.

OC(CCN1CCC2CCC(C2)C1)c1ccc(Br)cc1 (centres undefined)	M4 antag 37.1
Cc1sc2ncn(CC(=O)N3CCOCC3)c(=O)c2c1-c1ccccc1	M5 PAM 25
CC(=O)OC[C@]12CC[C@H]3[C@@](C)(CC[C@H]4C(C)(C)CCC[C@]34C)[C@@H]1CC(C1=CC(=O)OC1O)O2 (some centres undefined)	M4 antag 87.8
COc1cc(NC(=O)c2cc(Cl)nnc2Cl)cc(OC)c1OC	none
COc1ccc(NC(=O)NNS(=O)(=O)c2ccc(OC)c(OC)c2)c(OC)c1	M5 PAM 18
CCOC(=O)C1CCN(c2ncnc3c2cnn3-c2ccc(Cl)cc2)CC1	M5 PAM 19.2
COc1cc(/C=C2/C(=N)N3C(=NC2=O)SN=C3S(C)(=O)=O)ccc1OS(=O)(=O)c1ccc(C)cc1	none
CC1(C(=O)NS(=O)(=O)c2cccc(OC(F)F)c2)CCN1C(=O)CC(c1ccccc1)c1ccccc1 (centres undefined)	none
COc1ccc(C(C(=O)NC2CCCCC2)N(CC2CCCO2)C(=O)C2COc3ccccc3O2)cc1OC (centres undefined)	M5 PAM 33.4
CC(C)CNC(=O)c1ccc(C2SCC(=O)N2Cc2ccccc2)cc1 (centres undefined)	M4 antag 46.7
CCOC(=O)C1CCN(C(=O)CCCN2C(=O)c3ccccc3C2=O)CC1	none
CN1CCC(OC(c2ccccc2)c2ccccc2)CC1	M5 antag 96, M4 antag 80
CCC(C)CCN1C(N(C)C)=NC[C@@H]1C (some centres undefined)	M4 antag 39
COc1ccccc1C(CNc1ncnc2sc(C)c(C)c12)N(C)C (centres undefined)	M5 antag 57.2
CN(C)CCN(Cc1ccco1)c1ccccn1	none
CC1(Oc2ccccc2-c2ccno2)CCN(Cc2csc3ccccc23)C1 (centres undefined)	M4 antag 33
CN(C)CCOc1ccc(-c2c(-c3ccccc3)sc3ccccc23)cc1	M4 antag 28
Cc1cccc(NC(=O)CCCN=C2NS(=O)(=O)c3ccccc32)c1C	none
COCCN(C(=O)COC(=O)c1cccnc1Cl)c1c(N)n(Cc2ccccc2)c(=O)[nH]c1=O	none
CC(=O)Nc1ccc(S(=O)(=O)n2cnc(C)c2)cc1	none
O=CNc1ccc2c(c1)Cc1cccc(NC=O)c1-2	none
COc1cccc(/C=C/C(=O)OCCN2C(=O)c3ccccc3C2=O)c1	none
OC(c1ccccc1)(c1ccccc1)C1CCN(CCCOc2ccc(F)cc2)CC1	M5 antag 55, M4 antag 65
N#Cc1c(N)c(C#N)c(-c2ccc(O)cc2)c2c1CCCC2	none
O=C(O)c1ccc(NS(=O)(=O)c2ccc(Cl)c(C(=O)Nc3ccccc3)c2)cc1	none
COc1ccc(-c2ccc(C(=O)Nc3cccc(NS(C)(=O)=O)c3)c3occc23)c(C)c1	M4 antag 30.8
Cc1ccc(-c2nnc(SCC(=O)Nc3cccc(C(=O)N4CCOCC4)c3)n2C)cc1	none
CN(C)CC(=O)N[C@@H]1CC[C@@H](CC(=O)NCCN2CCCCC2)O[C@@H]1CO	M5 PAM 20
O=C(Nc1ccc(F)c(Cl)c1)C1Cc2c(-c3ccc4c(c3)OCO4)ccnc2O1 (centres undefined)	none
Cc1ccc(/C=N/NC(=O)Cc2ccc(Cl)cc2)c(O)c1	none
Cc1ccc(NC(=O)c2nc(S(=O)(=O)Cc3ccccc3)ncc2Cl)cc1	M4 antag 46
CC(=O)O[C@]1(C(C)=O)CC[C@H]2[C@@H]3C=C(C)C4=CC(=O)CC[C@@H]4[C@H]3CC[C@@]21C	none
COc1ccccc1OC(C)C(=O)Nc1nc(-c2ccc(S(=O)(=O)N3CCOCC3)cc2)cs1 (centres undefined)	none
COc1ccc(C2C(C#N)=C(N)Oc3cc(O)ccc32)cc1C (centres undefined)	M5 ag 24
CCOc1ccc(/C=C2\SC(=S)NC2=O)cc1OC	none
O=C(COC(=O)CNC(=O)c1ccc(Br)o1)Nc1ccc2c(c1)OCCO2	none
Cc1ccc(OCC(=O)OCC(=O)Nc2sccc2C(N)=O)cc1C	M5 antag 32.3
Nc1c(C(=O)NCc2ccc3c(c2)OCO3)c2nc3ccccc3nc2n1CCCN1CCOCC1	none
Nc1[nH]n2c(=O)c3c(nc2c1N=Nc1ccccc1)CCCC3	CHRM4 PAM 30
CC(C)C(NC(=O)OCc1ccccc1)C(=O)NC1CCCCC1 (centres undefined)	CHRM4 PAM 31
CC(C)(C)CNC(=O)c1cccc2c1C(=O)c1ccc(N3CCCC3)cc1S2(=O)=O	M4 ag 39
NS(=O)(=O)c1ccc(NC(=O)/C=C/c2cn(-c3ccccc3)nc2-c2cccc(Cl)c2)cc1	none
Nn1c(SCc2cccc(Br)c2)nnc1-c1cccnc1	M5 PAM 19
NS(=O)(=O)c1ccc(NC(=O)CCC(=O)c2cccs2)cc1	none
CCCNC(=O)C1(C)CCCN(C(=O)Cc2ccc3ccccc3c2)C1 (centres undefined)	none
CCOc1ccccc1NC(=O)C(=O)CC(=O)c1ccc(OC)cc1	none
CC(=O)c1ccc(NS(=O)(=O)c2cccc(C(=O)Nc3ccccc3C(=O)O)c2)cc1	CHRM4 PAM 13.8
Cc1ccc2c(Cl)cc(Cl)c(OCC(=O)NCCc3ccccn3)c2n1	M4 antag 77
CCc1nc2c(OCc3ccccc3)cccn2c1N(C)C(C)=O	none
O=C(Nc1ccccc1C(=O)O)c1cc(S(=O)(=O)Nc2ccccc2)ccc1Cl	CHRM4 PAM 15.7
CC1(C)Oc2c(ccc(O)c2CN2CCOCC2)C2=C1CCCC2	none
Cn1cccc1/C=N/n1c(-c2ccco2)n[nH]c1=S	none
Cc1ccc(S(=O)(=O)n2cnc(C)c2)cc1	M5 PAM 19.7
Cc1cc2n(n1)C(c1ccco1)Nc1ccccc1-2 (centres undefined)	none
COc1ccccc1CNC(=O)c1c(N)n(CCCN2CCOCC2)c2nc3ccccc3nc12	M4 antag 34
CN1C(=O)/C(=C/c2ccc(C(F)(F)F)cc2)Sc2ccc(C(=O)N3CCN(c4ccccn4)CC3)cc21	M5 antag 37
COc1cc(C2CC(=O)Nc3ccccc3S2)cc(OC)c1OC (centres undefined)	M4 antag 35
COC(=O)[C@@]1(Sc2ccc(C)cc2)CC(=O)N(c2ccccc2)[C@@H]1c1ccccc1	M5 antag 30, M4 antag 40
COc1ccnc(Oc2ccccc2)c1C(=O)N/C=N/OCc1ccc(F)cc1Cl	M4 ag 35.0

Bioassay records: PubChem BioAssay, The Scripps Research Institute Molecular Screening Center
